From ChEMBL document CHEMBL4229410, “Facile construction of fused benzimidazole-isoquinolinones that induce cell-cycle arrest and apoptosis in colorectal cancer cells” (Bioorg Med Chem, 2018)
Calls of active or inactive are those of the source. The calls are words filed in the database; no cut-off is given here.

Assays:
HT-29 [1] = assay: Induction of apoptosis in human HT-29 cells assessed as early apoptotic cells at 50 uM after 48 hrs by Annexin-V-FITC/propidium iodide staining based flow cytometry (reference value: 1%); format: functional
HT-29 [2] = assay: Cell cycle arrest in human HT-29 cells assessed as accumulation at G2-phase at 25 uM after 48 hrs by propidium iodide staining based flow cytometry (reference value: 15.45%); format: functional
Ephrin type-A receptor 2 = Ephrin type-A receptor 2 (Homo sapiens, UniProt P29317); assay: Inhibition of human EPHA2 (T593 to V891 residues) expressed in bacterial expression system assessed as residual activity at 5 uM by KINOMEscan assay relative to control
SW-620 [3] = assay: Cell cycle arrest in human SW620 cells assessed as accumulation at G2-phase at 75 uM after 48 hrs by propidium iodide staining based flow cytometry (reference value: 14.08%); format: functional
[4] = biological target: Serine/threonine-protein kinase PLK3 (Homo sapiens, UniProt Q9H4B4); assay: Inhibition of partial length human PLK3 (A42 to L334 residues) expressed in mammalian expression system assessed as residual activity at 5 uM by KINOMEscan assay relative to control
Aurora kinase A = Aurora kinase A (Homo sapiens, UniProt O14965); assay: Binding affinity to human AURKA (E122 to K401 residues) expressed in mammalian expression system by KINOMEscan assay
[5] = biological target: Serine/threonine-protein kinase pim-2 (Homo sapiens, UniProt Q9P1W9); assay: Binding affinity to human PIM2 (M1 to E291 residues) expressed in bacterial expression system by KINOMEscan assay
[6] = biological target: Vascular endothelial growth factor receptor 2 (Homo sapiens, UniProt P35968); assay: Binding affinity to human VEGFR2 (R787 to P1253 residues) expressed in mammalian expression system by KINOMEscan assay
[7] = biological target: Mitogen-activated protein kinase 8 (Homo sapiens, UniProt P45983); assay: Inhibition of full length human JNK1 (M1 to Q384 residues) expressed in mammalian expression system assessed as residual activity at 5 uM by KINOMEscan assay relative to control
[8] = biological target: Serine/threonine-protein kinase PAK 1 (Homo sapiens, UniProt Q13153); assay: Inhibition of human PAK1 (S149 to H545 residues) expressed in bacterial expression system assessed as residual activity at 5 uM by KINOMEscan assay relative to control
[9] = biological target: Cyclin-dependent kinase 9 (Homo sapiens, UniProt P50750); assay: Inhibition of full length human CDK9 (M1 to F372 residues) expressed in bacterial expression system assessed as residual activity at 5 uM by KINOMEscan assay relative to control
SW-620 [10] = assay: Induction of apoptosis in human SW620 cells assessed as late apoptotic cells at 25 uM after 48 hrs by Annexin-V-FITC/propidium iodide staining based flow cytometry (reference value: 1.2%); format: functional
Angiopoietin-1 receptor = Angiopoietin-1 receptor (Homo sapiens, UniProt Q02763); assay: Inhibition of human TIE2 (N804 to T1112 residues) expressed in bacterial expression system assessed as residual activity at 5 uM by KINOMEscan assay relative to control
[11] = biological target: T1, Rho-associated protein kinase 2 (Homo sapiens, UniProt O75116); assay: Binding affinity to human ROCK2 (M1 to T431 residues) expressed in mammalian expression system by KINOMEscan assay
[12] = biological target: T1, Rho-associated protein kinase 2; assay: Inhibition of human ROCK2 (M1 to T431 residues) expressed in mammalian expression system assessed as residual activity at 5 uM by KINOMEscan assay relative to control
[13] = biological target: Serine/threonine-protein kinase pim-1 (Homo sapiens, UniProt P11309); assay: Binding affinity to human PIM1 (A15 to K313 residues) expressed in bacterial expression system by KINOMEscan assay
[14] = biological target: Serine/threonine-protein kinase B-raf (Homo sapiens, UniProt P15056, V600E); assay: Binding affinity to human BRAF (S429 to E741 residues) V600E mutant expressed in mammalian expression system by KINOMEscan assay
[15] = biological target: Tyrosine-protein kinase ABL1 (Homo sapiens, UniProt P00519); assay: Inhibition of human non-phosphorylated ABL1 (S229 to K512 residues) expressed in mammalian expression system assessed as residual activity at 5 uM by KINOMEscan assay relative to control
[16] = biological target: Serine/threonine-protein kinase mTOR (Homo sapiens) (UniProt P42345); assay: Inhibition of mTOR in human HT-29 cells assessed as reduction in 4EBP1 phosphorylation up to 75 uM after 48 hrs by Western blot analysis; format: cell-based
[17] = biological target: ALK tyrosine kinase receptor (Homo sapiens, UniProt Q9UM73); assay: Binding affinity to human ALK (I1088 to E1409 residues) expressed in mammalian expression system by KINOMEscan assay
[18] = biological target: Serine/threonine-protein kinase PLK4 (Homo sapiens) (UniProt O00444); assay: Inhibition of partial length human PLK4 (M1 to S273 residues) expressed in mammalian expression system assessed as residual activity at 5 uM by KINOMEscan assay relative to control
[19] = biological target: Macrophage colony-stimulating factor 1 receptor (Homo sapiens, UniProt P07333); assay: Binding affinity to human CSF1R (I564 to S939 residues) expressed in bacterial expression system by KINOMEscan assay
HT-29 [20] = assay: Induction of apoptosis in human HT-29 cells assessed as necrotic cells at 25 uM after 48 hrs by Annexin-V-FITC/propidium iodide staining based flow cytometry (reference value: 1.6%); format: functional
SW-620 [21] = assay: Induction of apoptosis in human SW620 cells assessed as early apoptotic cells at 75 uM after 48 hrs by Annexin-V-FITC/propidium iodide staining based flow cytometry (reference value: 0.4%); format: functional
HT-29 [22] = assay: Cell cycle arrest in human HT-29 cells assessed as accumulation at S-phase at 50 uM after 48 hrs by propidium iodide staining based flow cytometry (reference value: 37.82%); format: functional
[23] = biological target: Epidermal growth factor receptor (Homo sapiens, UniProt P00533); assay: Binding affinity to partial length human EGFR (R669 to V1011 residues) expressed in bacterial expression system by KINOMEscan assay
Focal adhesion kinase 1 = Focal adhesion kinase 1 (Homo sapiens, UniProt Q05397); assay: Binding affinity to human FAK (D402 to R696 residues) expressed in bacterial expression system by KINOMEscan assay
SW-620 [24] = assay: Increase in PTEN expression in human SW620 cells after 48 hrs by Western blot analysis; format: functional, cell-based
Outline: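 HT29 or SW620 cells were treated at 0, 25, 50 and 75 μM for 48 h and lysed in RIPA with protease and phosphatase inhibitors. Protein was quantified by BCA. 50 μg lysate was run on 8–15% SDS-PAGE and transferred to PVDF. Blocking was 5% BSA/TBST for 2 h; primary antibodies were applied overnight at 4 °C, then HRP secondary 1 h at room temperature.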

[25] = biological target: Tyrosine-protein kinase receptor UFO (Homo sapiens) (UniProt P30530); assay: Inhibition of human AXL (R497 to Y821 residues) expressed in bacterial expression system assessed as residual activity at 5 uM by KINOMEscan assay relative to control

In the case of `CC(C)CN(C(=O)c1cccnc1)c1c2ccccc2c(=O)n2c1[nH]c1ccccc12`, the Activity (HT-29 [1]) is reported as 1.7%, the Activity (HT-29 [2]) is reported as 16.97% and the Activity (Ephrin type-A receptor 2) is reported as 100%. The Activity (SW-620 [3]) was 29.26%, the Activity [4] was 87% and the Kd (Aurora kinase A) was at least 5 µM. The Kd [5] was at least 5 µM, the Kd [6] was at least 5 µM and the Activity [7] was 69%. The Activity [8] was 100%, the Activity [9] was 87% and the Activity (SW-620 [10]) was 4.1%. It also gave an Activity (Angiopoietin-1 receptor) of 88%, a Kd [11] of at least 5 µM and an Activity [12] of 80%. The Kd [13] was at least 5 µM, the Kd [14] was at least 5 µM and the Activity [15] was 65%. The inhibition [16] was “Active”, the Kd [17] was at least 5 µM and the Activity [18] was 100%. It also gave a Kd [19] of at least 5 µM, an Activity (HT-29 [20]) of 2.7% and an Activity (SW-620 [21]) of 0.2%. The Activity (HT-29 [22]) was 35.86%, the Kd [23] was at least 5 µM and the Kd (Focal adhesion kinase 1) was at least 5 µM. For the same compound, the Activity (SW-620 [24]) was “Dose-dependent effect” and the Activity [25] was 100%.
